# Active and inactive are the calls of the source. The rule behind the calls is not given here.
# Experiments:
# [1] = tested on: Human immunodeficiency virus 1; assay: Antiviral activity against HIV-1 SM002 harboring NNTRI 181C mutant infected in human MT4 cells assessed as inhibition of viral replication relative to HIV-1 3B; format: functional
# Outline: (§1)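 MT-4 cells (3 x 10^4/well) infected with site-directed mutants or recombinant clinical isolates (200 TCID50/well) with drug, cultured 3 to 5 days. Viability read by MTT colorimetric antivirogram assay. IC50 by nonlinear regression; fold change = IC50 for the test isolate / IC50 for wild-type HIV-1 IIIB tested in parallel (mean or median).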
# [2] = tested on: Human immunodeficiency virus 1; assay: Antiviral activity against HIV-1 Bal infected in human TZM-bl cells after 24 hrs by luciferase reporter gene assay; format: functional, organism-based; conditions: Human immunodeficiency virus 1, Bal
# Outline: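 TZM-bl cells (5 x 10^4/well), cultured overnight, pretreated with drug 1 h, then infected with HIV-1 BaL (200 TCID50/ml). After 24 h, cells washed and lysed and luciferase read. Drug-treated wells compared with untreated controls; IC50 (infection at 50% of drug-free control) by nonlinear regression.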
# [3] = tested on: Human immunodeficiency virus 1; assay: Antiviral activity against HIV-1 subtype B V022809 infected in human MT4 cells assessed as inhibition of viral replication relative to HIV-1 3B; format: functional; outline: as §1
# [4] = tested on: Human immunodeficiency virus 1; assay: Antiviral activity against HIV-1 SM012 harboring NNTRI 108I mutant infected in human MT4 cells assessed as inhibition of viral replication relative to HIV-1 3B; format: functional; outline: as §1
# [5] = tested on: Human immunodeficiency virus 1; assay: Antiviral activity against HIV-1 subtype CRF05_DF V022833 harboring NNRTI V179I mutant infected in human MT4 cells assessed as inhibition of viral replication relative to HIV-1 3B; format: functional; outline: as §1
# [6] = tested on: Human immunodeficiency virus 1; assay: Antiviral activity against HIV-1 Bal infected in human TZM-bl cells after 24 hrs by luciferase reporter gene assay in presence of 12.5% cervical mucus; format: functional, organism-based; conditions: Human immunodeficiency virus 1, Bal
# Outline: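 TZM-bl cells (5 x 10^4/well), cultured overnight, pretreated first with cervical mucus simulant (12.5% final) and then drug (1 h), then infected with HIV-1 BaL (200 TCID50/ml). After 24 h, cells lysed and luciferase read. IC50 versus drug-free control by nonlinear regression; effect of mucus tested by ANOVA with Bonferroni and t tests.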
# [7] = tested on: Human immunodeficiency virus 1; assay: Antiviral activity against HIV-1 subtype B V022815 infected in human MT4 cells assessed as inhibition of viral replication relative to HIV-1 3B; format: functional
# Outline: (§2)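 Recombinant clinical HIV-1 isolates (200 TCID50/well) were tested in MT-4 cells (3 x 10^4/well) over 3–5 days, with an MTT viability read-out. IC50 was fitted by nonlinear regression. Fold change is the isolate IC50 divided by the HIV-1IIIB IC50, tested in parallel.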
# [8] = tested on: Human immunodeficiency virus 1; assay: Antiviral activity against HIV-1 Bal infected in human cervical tissue explants assessed as inhibition of dissemination of virus via migratory cells after 2 hrs in presence of 12.5% whole semen; format: functional, organism-based
# Outline: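 Cervical explants were exposed to HIV-1BaL plus drug for 2 h in cervical mucus simulant or whole semen (final 12.5%), then washed. Migratory cells were cocultured with PM-1 indicator cells and infection read as p24 in coculture supernatant.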
# [9] = tested on: Human immunodeficiency virus 1; assay: Antiviral activity against HIV-1 subtype CRF02_AG V022830 infected in human MT4 cells assessed as inhibition of viral replication relative to HIV-1 3B; format: functional; outline: as §1
# [10] = tested on: Human immunodeficiency virus 1; assay: Antiviral activity against HIV-1 SF162 infected in hu-SCID mouse assessed as protection from viral infection at 22.5 uM; format: functional; conditions: Human immunodeficiency virus 1, SF162 ISOLATE
# [11] = tested on: Human immunodeficiency virus 1; assay: Antiviral activity against HIV-1 subtype C V022829 infected in human MT4 cells assessed as inhibition of viral replication relative to HIV-1 3B; format: functional; outline: as §1
# [12] = tested on: Human immunodeficiency virus 1; assay: Antiviral activity against HIV-1 Bal infected in 24 hrs 100 to 1000 nM compound pretreated human ectocervical explant tissue assessed as prolonged inhibition of viral infection post compound removal measured after 6 days post compound removal; format: functional
# Outline: (§3)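 Ectocervical explants were exposed to drug (0.01–10 µM) for 2 or 24 h at 37°C and washed. They received HIV-1BaL (2 h) on day 0, 2, 4 or 6 after drug removal, with no drug present. Read-outs at 10 days post-exposure: explant p24 ELISA, tissue proviral DNA by qPCR, and p24 in migratory cell–PM-1 cocultures. Three donors (2 h) or two donors (24 h), triplicate.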
# [13] = tested on: Human immunodeficiency virus 1; assay: Antiviral activity against HIV-1 Bal infected in 1 hr compound pretreated human ectocervical explant tissue assessed as inhibition of provirus formation at 1 nM by RT-PCR; format: functional; conditions: Human immunodeficiency virus 1, Bal
# Outline: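 Ectocervical explants were pretreated with drug for 1 h, then exposed to HIV-1BaL (two 50% tissue infectious doses, about 10^4 TCID50 on PM-1) for 2 h at 37°C with drug present. Explants were washed and cultured overnight, then cultured separately for 10 days. Tissue was proteinase K-digested and proviral LTR DNA measured by multiplex qPCR against β-actin (10 copies/10^5 cells sensitivity). Two donors, triplicate.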
# [14] = tested on: Human immunodeficiency virus 1; assay: Antiviral activity against HIV-1 SM024 harboring NNTRI 190A mutant infected in human MT4 cells assessed as inhibition of viral replication relative to HIV-1 3B; format: functional; outline: as §1
# [15] = tested on: Human immunodeficiency virus 1; assay: Antiviral activity against HIV-1 SM007 harboring NNTRI 103N mutant infected in human MT4 cells assessed as inhibition of viral replication relative to HIV-1 3B; format: functional; outline: as §1
# [16] = tested on: Human immunodeficiency virus 1; assay: Antiviral activity against HIV-1 Bal infected in 2 hrs 100 nM compound pretreated human ectocervical explant tissue assessed as prolonged inhibition of viral infection post compound removal; format: functional; outline: as §3
# [17] = Toxicity against human Ectocervical tissue explants at 0.0001 to 100 uM after 24 hrs by MTT assay
# Outline: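 Uninfected ectocervical explants were exposed to drug for 2 or 24 h. Viability was measured by MTT reduction per milligram of tissue relative to unexposed explants, either immediately or after overnight culture. Three or four donors, triplicate.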
# [18] = tested on: Human immunodeficiency virus 1; assay: Antiviral activity against HIV-1 Bal infected in human PM1 cells after 7 days by RT assay; format: functional, organism-based; conditions: Human immunodeficiency virus 1, Bal, PM1, 168 h
# Outline: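 PM-1 cells (4 x 10^4/well) were infected with HIV-1BaL or HIV-1RF (200 TCID50/ml) and cultured 7 days with drug. Replication was measured as reverse transcriptase in supernatant versus untreated wells. IC50 was obtained by nonlinear regression.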
# [19] = tested on: Human immunodeficiency virus 1; assay: Antiviral activity against HIV-1 Bal infected in 2 hrs 1000 nM compound pretreated human ectocervical explant tissue assessed as prolonged inhibition of viral infection post compound removal measured after 2 days post compound removal; format: functional; outline: as §3
# [20] = Selectivity index, ratio of CC50 for human TZM-bl cells to IC50 for HIV-1 3B; format: functional
# Outline: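 Selectivity index is CC50/IC50, using values determined in the same time period. CC50 was measured by MTT for TZM-bl and PM-1 cells and by trypan blue exclusion after 14 days for macrophages. Both were fitted by nonlinear regression.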
# [21] = tested on: Human immunodeficiency virus 1; assay: Antiviral activity against HIV-1 subtype H V022828 harboring NNRTI K101Q and V179I mutant infected in human MT4 cells assessed as inhibition of viral replication relative to HIV-1 3B; format: functional; outline: as §1
# [22] = tested on: Human immunodeficiency virus 1; assay: Antiviral activity against HIV-1 subtype CRF01_AE V022821 infected in human MT4 cells assessed as inhibition of viral replication relative to HIV-1 3B; format: functional; outline: as §2
structure (smiles),measurement,setting,value
Cc1cc(C)c(Nc2ccnc(Nc3ccc(C#N)cc3)n2)c(C)c1 [DAPIVIRINE],Ratio IC50,[1],8
same,IC50,[2],1.46 nM
same,IC90,[2],10.2 nM
same,Ratio IC50,[3],1.5
same,Ratio IC50,[4],1
same,Ratio IC50,[5],1
same,IC50,[6],8.32 nM
same,IC90,[6],41.6 nM
same,Ratio IC50,[7],2.2
same,inhibition,[8],Active
same,Ratio IC50,[9],1.6
same,inhibition in vivo at 22.5 µM,[10],78.6%
same,Ratio IC50,[11],1
same,inhibition (INH),[12],90%
same,inhibition at 0.001 µM,[13],> 99%
same,Ratio IC50,[14],1
same,Ratio IC50,[15],5
same,inhibition (INH),[16],90%
same,Activity,[17],Non-toxic
same,IC50,[18],6 nM
same,inhibition (INH),[19],90%
same,Selectivity Index,[20],20400
same,Ratio IC50,[21],1.5
same,Ratio IC50,[22],1.7

# Source: ChEMBL document CHEMBL1671644, “Inhibition of human immunodeficiency virus type 1 infection by the candidate microbicide dapivirine, a nonnucleoside reverse transcriptase inhibitor” (Antimicrob Agents Chemother, 2009)
